Like-named read-outs stand apart in the source and are kept apart here.
Columns and labels:
[1] = system: orthotopic Lewis lung carcinoma; conditions: cited from earlier work
tubulin = test: Tubulin polymerization assay; format: biochemical
Summary of the method: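 Kit-based assay: 3 mg/mL tubulin in 80 mM PIPES, pH 6.9, with glycerol, run at 37°C. Test compound at 10 and 34 μM, parent drug at 10 μM as positive control, plus untreated control. Polymerization followed as OD340, read once per minute for 60 min. Maximum rate (Vmax, mOD/min) and time to reach it taken from the curves.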

[2] = system: A549-luc-c8 human lung adenocarcinoma cells; test: MTT cytotoxicity assay; format: cell-based; conditions: 48 h
Summary of the method: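 A549-luc-c8 luciferase-expressing cells grown in RPMI 1640 with 10% FBS and antibiotic at 37°C, 5% CO2. Seeded at 5,000 cells per 100 μL medium per well. Free parent drug, conjugate nanoparticles or blank nanoparticles added across a concentration series for 48 h at 37°C. MTT then added for 3 h, dye dissolved in DMSO, A570 read. IC50 taken from survival plots; blank-particle IC50 expressed at drug-equivalent dose.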

Structure (SMILES) | therapeutic effect ([1]; treatment starting on day 1) | therapeutic effect ([1]; treatment starting on day 10) | Vmax (maximum rate of tubulin polymerization) (tubulin; 10 μM, 37°C, 3 mg/mL tubulin) [mOD/min] | time at which Vmax was reached (tubulin; 60 minute time course) [min] | IC50 [2] [nM]
N.N.[Cl][Pt][Cl] [Cisplatin, cisplatin] | suppressed primary lung tumor growth and lymph node metastasis | failed to show any significant therapeutic effect |  |  | 
CC(=O)O[C@H]1C(=O)[C@@]2(C)[C@H]([C@H](OC(=O)c3ccccc3)[C@]3(O)C[C@H](OC(=O)[C@H](O)[C@@H](NC(=O)c4ccccc4)c4ccccc4)C(C)=C1C3(C)C)[C@]1(OC(C)=O)CO[C@@H]1C[C@@H]2O [PX, paclitaxel] |  |  | 29.0±0.0 | 0 to 3 | 5.3 ± 3.2
